pIC50: −log10 of the molar value. Active and inactive are the calls of the source. The rule behind the calls is not given here.
Key:
[1] = biological target: T1, Peroxisome proliferator-activated receptor delta (Mus musculus) (UniProt P35396); assay: Displacement of fluormone Pan-PPAR Green from mouse recombinant GST-tagged PPARbeta/delta LBD at 1 uM after 60 mins by TR-FRET assay
T1 sequence (whole entry): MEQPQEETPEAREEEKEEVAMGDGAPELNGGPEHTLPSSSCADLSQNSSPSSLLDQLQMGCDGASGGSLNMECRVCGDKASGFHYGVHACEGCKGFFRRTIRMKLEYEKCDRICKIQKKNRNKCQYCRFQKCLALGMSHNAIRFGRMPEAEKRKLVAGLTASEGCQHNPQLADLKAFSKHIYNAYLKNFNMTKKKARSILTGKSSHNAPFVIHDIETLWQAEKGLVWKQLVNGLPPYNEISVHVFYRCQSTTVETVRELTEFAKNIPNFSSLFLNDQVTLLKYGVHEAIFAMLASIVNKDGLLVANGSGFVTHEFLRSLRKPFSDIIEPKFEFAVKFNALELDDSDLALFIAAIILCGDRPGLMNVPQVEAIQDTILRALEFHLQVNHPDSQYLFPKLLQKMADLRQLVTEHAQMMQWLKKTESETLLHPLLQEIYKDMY
In short: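 Competitive binding by LanthaScreen TR-FRET: recombinant GST-PPARβ/δ LBD, detected through a terbium-labelled anti-GST antibody, was incubated with Fluormone Pan-PPAR Green. Compound was tested at 1 μM. Read-out is the 520 nm/495 nm emission ratio after terbium excitation, as averages of triplicates ± SD.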

[2] = biological target: T2, Peroxisome proliferator-activated receptor delta (Mus musculus, UniProt P35396); assay: Inverse agonist activity at PPARbeta/delta in mouse C2C12 cells assessed as inhibition of Angptl4 expression after 24 hrs by RT-qPCR analysis; format: functional, cell-based
T2 sequence (P35396 whole entry): T1 sequence (whole entry)

[3] = biological target: T1, Peroxisome proliferator-activated receptor delta (Mus musculus); assay: Antagonist activity at PPARbeta/delta in mouse NIH3T3 cells coexpressing LexA assessed as decrease in L165,041-induced transcriptional activation at 1 uM after 48 hrs by luciferase reporter gene assay relative to control; format: functional, cell-based
In short: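 NIH3T3 cells were transfected with LexA-PPARα, -PPARβ/δ or -PPARγ fusion plasmids plus the 7L-TATAi luciferase reporter. From 4 h post-transfection, cells received inhibitory ligand (1 μM) for 48 h. Agonists followed: GW7647 300 nM (PPARα), L165,041 1 μM (PPARβ/δ) or GW1929 300 nM (PPARγ), or agonist solvent. Induction is luciferase activity with agonist relative to solvent; triplicates with t test.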

Activity [1] | Structure (SMILES) | also measured
Active | N#C/C(=C\c1ccc(N2CCCCCC2)cc1)c1ccccc1 | 
Active | N#C/C(=C\c1ccc(N2CCCC2)cc1)c1ccccc1 | 
Active | N#C/C(=C\c1cccc(Br)c1)c1ccccc1 | 
Active | N#C/C(=C\c1ccc(N2CCOCC2)cc1)c1ccccc1 | 
Active | N#C/C(=C\c1ccc(N2CCCCC2)cc1)c1ccccc1 | Activity [3]: Active
Active | CN1CCN(c2ccc(/C=C(\C#N)c3ccccc3)cc2)CC1 | 
Active | N#C/C(=C\c1ccc(Cl)cc1)c1ccccc1 | 
Active | N#C/C(=C\c1ccccc1)c1ccccc1 | 
Active | N#C/C(=C\c1ccc(N2CCNCC2)cc1)c1ccccc1 | 
Active | CN(C)Cc1ccc(/C=C(\C#N)c2ccccc2)cc1 | 
Active | COc1ccc(/C=C(\C#N)c2ccccc2)cc1 | 
Active | CC1CCN(c2ccc(/C=C(\C#N)c3ccccc3)cc2)CC1 | 
Active | N#C/C(=C\c1ccc(Nc2ccccc2)cc1)c1ccccc1 | 
Active | N#C/C(=C\c1ccc(Br)cc1)c1ccccc1 | 
Active | N#C/C(=C\c1ccc(N)cc1)c1ccccc1 | 
inactive | CN(C)c1ccc(C(C#N)=Cc2ccccc2)cc1 | 
Active | N#C/C(=C\c1ccc(NC2CCCCC2)cc1)c1ccccc1 | 
Active | N#C/C(=C\c1ccc(C(F)(F)F)cc1)c1ccccc1 | 
Active | N#C/C(=C\c1ccccc1Br)c1ccccc1 | 

The next lines start with the compound.

Structure (SMILES) | Activity [1] | also measured
CN(C)c1ccc(/C=C(\C#N)c2ccc(Cl)cc2)cc1 | Active | 
CN(C)c1ccc(/C=C(\C#N)c2ccccc2F)cc1 | Active | 
CN(C)c1ccc(/C=C(\C#N)c2ccccc2[N+](=O)[O-])cc1 | Active | 
CN(C)c1ccc(/C=C(\C#N)c2ccccc2C(F)(F)F)cc1 | Active | 
COc1ccc(/C(C#N)=C/c2ccc(N(C)C)cc2)cc1 | Active | 
CN(C)c1ccc(/C=C(\C#N)c2ccccc2)cc1 |  | pIC50 [2]: < 6.30
CN(C)c1ccc(/C=C(\C#N)c2ccc(F)cc2)cc1 | Active | 
CN(C)c1ccc(/C=C(\C#N)c2ccccc2I)cc1 | Active | 
CN(C)c1ccc(CC(C#N)c2ccccc2)cc1 (racemic) | inactive | 
CN(C)c1ccc(/C=C(\C#N)c2cccc(Cl)c2)cc1 | Active | 
CN(C)c1ccc(/C=C/C=C(\C#N)c2ccccc2)cc1 | inactive | 
CN(C)c1ccc(/C=C(\C#N)c2ccc([N+](=O)[O-])cc2)cc1 | Active | 
CN(C)c1ccc(/C=C/c2ccccc2)cc1 | inactive | 
CN(C)c1ccc(/C=C(\C#N)c2ccccc2C#N)cc1 | Active | 
CN(C)c1ccc(/C=C(\C#N)c2ccccc2Br)cc1 | Active | 
COc1ccccc1/C(C#N)=C/c1ccc(N(C)C)cc1 | Active | 

Source: ChEMBL document CHEMBL2029317, “(Z)-2-(2-bromophenyl)-3-{[4-(1-methyl-piperazine)amino]phenyl}acrylonitrile (DG172): an orally bioavailable PPARβ/δ-selective ligand with inverse agonistic properties” (J Med Chem, 2012)
